pEC50: −log10 of the molar value. Activity calls are given as the source filed them. The calls are words filed in the database; no cut-off is given here. Non-standard residues stand in square brackets, D forms with d. Nle = CCCC[C@H](N)C(=O)O
How the values were obtained:
[1] = system: Human immunodeficiency virus 1; test: Antiviral activity against enfuvirtide-resistant Human immunodeficiency virus 1 NL4-3 harboring gp41 D36G/N43D/S138A mutation by MAGI assay using human HeLa Cd4/LTR-beta-galactosidase cells relative to HIV1 NL4-3 gp41 D36G mutant; type: functional
[2] = system: Human immunodeficiency virus 1; test: Antiviral activity against enfuvirtide-resistant Human immunodeficiency virus 1 NL4-3 harboring gp41 D36G/N43D mutation by MAGI assay using human HeLa Cd4/LTR-beta-galactosidase cells; type: functional, organism-based
[3] = system: Human immunodeficiency virus 1; test: Antiviral activity against enfuvirtide-resistant Human immunodeficiency virus 1 NL4-3 by MAGI assay using human HeLa Cd4/LTR-beta-galactosidase cells relative to HIV1 NL4-3 gp41 D36G mutant; type: functional
[4] = system: Human immunodeficiency virus 1; test: Antiviral activity against enfuvirtide-resistant Human immunodeficiency virus 1 NL4-3 harboring gp41 D36G/V38A mutation by MAGI assay using human HeLa Cd4/LTR-beta-galactosidase cells relative to HIV1 NL4-3 gp41 D36G mutant; type: functional
[5] = system: Human immunodeficiency virus 1; test: Antiviral activity against enfuvirtide-resistant Human immunodeficiency virus 1 NL4-3 harboring gp41 D36G/I37K/N126K/L204I mutation and 5-amino-acid deletion in the V4 region of gp120 protein by MAGI assay using human HeLa Cd4/LTR-beta-galactosidase cells relative to HIV1 NL4-3 gp41 D36G mutant by MAGI assay; type: functional
[6] = system: Human immunodeficiency virus 1; test: Antiviral activity against enfuvirtide-resistant Human immunodeficiency virus 1 NL4-3 by MAGI assay using human HeLa Cd4/LTR-beta-galactosidase cells in presence fresh human serum after 2 hrs; type: functional, organism-based
[7] = system: Human immunodeficiency virus 1; test: Antiviral activity against enfuvirtide-resistant Human immunodeficiency virus 1 NL4-3 harboring gp41 D36G/N126K mutation by MAGI assay using human HeLa Cd4/LTR-beta-galactosidase cells; type: functional, organism-based
[8] = system: Human immunodeficiency virus 1; test: Antiviral activity against enfuvirtide-resistant Human immunodeficiency virus 1 NL4-3 harboring gp41 D36G/I37K/N126K/L204I mutation and 5-amino-acid deletion in the V4 region of gp120 protein by MAGI assay using human HeLa Cd4/LTR-beta-galactosidase cells by MAGI assay; type: functional, organism-based
[9] = system: Human immunodeficiency virus 1; test: Antiviral activity against enfuvirtide-resistant Human immunodeficiency virus 1 NL4-3 harboring gp41 D36G/N126K mutation by MAGI assay using human HeLa Cd4/LTR-beta-galactosidase cells relative to HIV1 NL4-3 gp41 D36G mutant; type: functional
[10] = system: Human immunodeficiency virus 1; test: Antiviral activity against enfuvirtide-resistant Human immunodeficiency virus 1 NL4-3 harboring gp41 D36G mutation by MAGI assay using human HeLa Cd4/LTR-beta-galactosidase cells; type: functional, organism-based
[11] = system: Human immunodeficiency virus 1; test: Antiviral activity against enfuvirtide-resistant Human immunodeficiency virus 1 NL4-3 harboring gp41 D36G/V38A mutation by MAGI assay using human HeLa Cd4/LTR-beta-galactosidase cells; type: functional, organism-based
[12] = system: Human immunodeficiency virus 1; test: Antiviral activity against enfuvirtide-resistant Human immunodeficiency virus 1 NL4-3 by MAGI assay using human HeLa Cd4/LTR-beta-galactosidase cells; type: functional, organism-based; settings: Human immunodeficiency virus 1, NL4-3, HeLa
[13] = system: Human immunodeficiency virus 1; test: Antiviral activity against enfuvirtide-resistant Human immunodeficiency virus 1 NL4-3 harboring gp41 D36G/N43D mutation by MAGI assay using human HeLa Cd4/LTR-beta-galactosidase cells relative to HIV1 NL4-3 gp41 D36G mutant; type: functional
[14] = system: Human immunodeficiency virus 1; test: Antiviral activity against enfuvirtide-resistant Human immunodeficiency virus 1 NL4-3 harboring gp41 D36G/N43D/S138A mutation by MAGI assay using human HeLa Cd4/LTR-beta-galactosidase cells; type: functional, organism-based
[15] = system: Human immunodeficiency virus 1; test: Antiviral activity against enfuvirtide-resistant Human immunodeficiency virus 1 NL4-3 by MAGI assay using human HeLa Cd4/LTR-beta-galactosidase cells in presence of 5 to 50% fetal calf serum; type: functional, organism-based
In short: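 MAGI assay against HIV-1 NL4-3 run with FCS at 5, 10, 20 or 50% in the medium. HeLa CD4/LTR-β-galactosidase cells were inoculated at 60 MAGI U/well, cultured 48 h with drug, and X-gal-stained blue cells counted. Each EC50 was determined three times independently, with Student's t test.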

[16] = system: Human immunodeficiency virus 1; test: Antiviral activity against Human immunodeficiency virus 1 NL4-3 assessed as decrease in EC50 by MAGI assay relative to ddC; type: functional, organism-based
In short: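 HeLa CD4/LTR-β-galactosidase (MAGI) cells were seeded at 10^4/well and infected next day with HIV-1 NL4-3 (60 MAGI U/well). They were cultured 48 h with serial drug dilutions in medium containing 5, 10, 20 or 50% FCS, with ddC as the reverse transcriptase inhibitor reference. X-gal-stained blue cells were counted. EC50 is the concentration giving 50% inhibition, determined three times independently.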

Question: What does the source list for H-WEEWDKKIEEYTKKIEELIKKSEEQQKKN-OH?
Answer: Ratio EC50 [1]: 1.8; pEC50 [2]: 8.39; Ratio EC50 [3]: 1.3; Ratio EC50 [4]: 1.6; Ratio EC50 [5]: 26; inhibition [6]: Active; pEC50 [7]: 8.57; pEC50 [8]: 7.30; Ratio EC50 [9]: 1.4; pEC50 [10]: 8.72; pEC50 [11]: 8.52; pEC50 [12]: 8.62; Ratio EC50 [13]: 2.2; pEC50 [14]: 8.47; inhibition [15]: Active

Question: What does the source list for enfuvirtide?
Answer: Ratio EC50 [1]: 35; pEC50 [2]: 7.31; Ratio EC50 [3]: 6.3; Ratio EC50 [4]: 9.6; inhibition [16]: inactive; Ratio EC50 [5]: 163; inhibition [6]: Active; pEC50 [7]: 8.47; pEC50 [8]: 6.41; Ratio EC50 [9]: 1.4; pEC50 [10]: 8.62; pEC50 [11]: 7.64; pEC50 [12]: 7.82; Ratio EC50 [13]: 20; pEC50 [14]: 7.08; inhibition [15]: inactive

Question: Which results are given for `CC[C@H](C)[C@H](NC(=O)[C@H](CC(C)C)NC(=O)[C@H](CO)NC(=O)[C@H](Cc1cnc[nH]1)NC(=O)[C@@H](NC(=O)[C@H](CC(C)C)NC(=O)[C@H](CO)NC(=O)[C@@H](NC(=O)[C@H](Cc1ccc(O)cc1)NC(=O)[C@H](CC(N)=O)NC(=O)[C@H](CC(N)=O)NC(=O)[C@@H](NC(=O)[C@H](CCC(=O)O)NC(=O)[C@H](CCCNC(=N)N)NC(=O)[C@H](CC(=O)O)NC(=O)[C@H](Cc1c[nH]c2ccccc12)NC(=O)[C@H](CCC(=O)O)NC(=O)[C@@H](CCS)NC(=O)[C@@H](N)Cc1c[nH]c2ccccc12)[C@@H](C)CC)[C@@H](C)O)[C@@H](C)CC)C(=O)N[C@@H](CCC(=O)O)C(=O)N[C@@H](CCC(=O)O)C(=O)N[C@@H](CO)C(=O)N[C@@H](CCC(N)=O)C(=O)N[C@@H](CC(N)=O)C(=O)N[C@@H](CCC(N)=O)C(=O)N[C@@H](CCC(N)=O)C(=O)N[C@@H](CCC(=O)O)C(=O)N[C@@H](CCCCN)C(=O)N[C@@H](CC(N)=O)C(=O)N[C@@H](CCC(N)=O)C(=O)N[C@@H](CCC(=O)O)C(=O)N[C@@H](CC(C)C)C(=O)N[C@@H](CC(C)C)C(=O)O`?
Answer: Ratio EC50 [1]: >19; pEC50 [2]: < 6.00; Ratio EC50 [3]: 4.7; Ratio EC50 [4]: 9.7; Ratio EC50 [5]: >19; pEC50 [7]: 6.72; pEC50 [8]: < 6.00; Ratio EC50 [9]: 3.7; pEC50 [10]: 7.28; pEC50 [11]: 6.30; pEC50 [12]: 6.61; Ratio EC50 [13]: >19; pEC50 [14]: < 6.00

Question: For H-WEEWDKKIEEYTKKIEELIKKS-OH, which “Ratio EC50” value [1] is on record?
Answer: >1.5

Question: What about the pEC50 [2] of the same compound?
Answer: 6.94

Question: What about the “Ratio EC50” value [3] of the same compound?
Answer: 0.3

Question: What about the “Ratio EC50” value [4] of the same compound?
Answer: 0.4

Question: What about the “Ratio EC50” value [5] of the same compound?
Answer: 0.4

Question: And the pEC50 [7]?
Answer: < 6.00

Question: What about the pEC50 [8] of the same compound?
Answer: 6.60

Question: And the “Ratio EC50” value [9]?
Answer: >1.5

Question: And the pEC50 [10]?
Answer: 6.16

Question: And the pEC50 [11]?
Answer: 6.54

Question: What about the pEC50 [12] of the same compound?
Answer: 6.66

Question: What about the “Ratio EC50” value [13] of the same compound?
Answer: 0.2

Question: What about the pEC50 [14] of the same compound?
Answer: < 6.00

Question: “H-W[Nle]EWDRKIEEYTKKIEELIKKSQEQQEKNEKELKREREREG-OH” was tested. Which “Ratio EC50” value [1] did it give?
Answer: 0.6

Question: And the pEC50 [2]?
Answer: 8.80

Question: What about the “Ratio EC50” value [3] of the same compound?
Answer: 0.7

Question: What about the “Ratio EC50” value [4] of the same compound?
Answer: 0.9

Question: And the “Ratio EC50” value [5]?
Answer: 1.3

Question: And the pEC50 [7]?
Answer: 7.92

Question: What about the pEC50 [8] of the same compound?
Answer: 8.52

Question: What about the “Ratio EC50” value [9] of the same compound?
Answer: 5

Question: What about the pEC50 [10] of the same compound?
Answer: 8.62

Question: What about the pEC50 [11] of the same compound?
Answer: 8.66

Question: And the pEC50 [12]?
Answer: 8.80

Question: What about the “Ratio EC50” value [13] of the same compound?
Answer: 0.7

Question: What about the pEC50 [14] of the same compound?
Answer: 8.82

Question: And the inhibition [15]?
Answer: Active

From ChEMBL document CHEMBL1649128, “SC29EK, a peptide fusion inhibitor with enhanced alpha-helicity, inhibits replication of human immunodeficiency virus type 1 mutants resistant to enfuvirtide” (Antimicrob Agents Chemother, 2009)
